# Unmarked numbers belong to inactive results.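 Rule for the calls, unless noted: active = growth inhibition above a set limit, 3 SD over mean compound inhibition, in both replicates (cut at about 43% in these data); inconclusive = above the limit in only one replicate; inactive = at or below the limit in both replicates.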
# Assay: OD615 S. cerevisiae growth inhibition, permissive medium, pilot counter-assay, permissive growth control for S. cerevisiae lifespan shortening project (AID 705;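 active = growth inhibition above 25% in both replicates, a cutoff set 3 SD above the mean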)
# Conditions: OD615, 24 h, at 10 µM, active compounds read high
# Method in brief: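 Material: engineered DeaD yeast; compound dosing: one dose 10 µM, DMSO 0.25% final; measure: yeast growth inhibition indicated by reduced 24 h OD615; detection: OD615 turbidity read; incubation: cells pre-grown 4 h, then 24 h compound exposure, 30 °C humidified; medium: permissive synthetic complete medium with raffinose and galactose carbon sources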
row,Structure (SMILES),growth inhibition
1,OC(COc1ccccc1Cl)CN1CCN(CC(O)COc2ccccc2Cl)CC1 (configuration not stated),3.62%
2,COCCNC(=O)CN1C(=O)CC(C)(C)S(=O)(=O)c2ccccc21,-2.02%
3,Cc1ccc(S(=O)(=O)NCC(=O)N2CCC(C)CC2)cc1,-17.5%
4,CCOc1ccc(C2CC(c3cccc(OC)c3)n3nc(N)nc3N2)cc1 (configuration not stated),0.02%
5,Cc1ccc(C2CC(c3cccc(Br)c3)n3nc(N)nc3N2)cc1 (configuration not stated),0.285%
6,Cc1cc(Nc2cccc(F)c2)n2nc(C)nc2n1,-13.6%
7,CCSc1nnc(NC(=O)CSc2nc3c(c(=O)n2-c2ccccc2)SCC3)s1,-6.26%
8,O=c1oc2ccccc2n1Cc1ccccc1Cl,-1.38%
9,Cc1ccc(-c2nc(NC(=O)CSc3nnc(C)s3)ns2)cc1,-5.46%
10,CC1(C)CC2CC(C)(CN2C(=O)c2cc(-c3ccccc3O)on2)C1 (configuration not stated),-11.4%
11,CC1CC(C)CN(S(=O)(=O)c2ccc(NC(=O)C3COc4ccccc4O3)cc2)C1 (configuration not stated),-14.1%
12,O=C(Nc1scc(-c2cccs2)c1C(=O)O)c1cccs1,-11.8%
13,Cc1nc2ccccn2c1C(=O)NC1CCCCC1,4.45%
14,O=c1[nH]c2ccc(Cl)cc2c(-c2ccccc2)c1N1CCOCC1,-4.65%
15,CCOC(=O)CN1c2ccccc2NC(=O)CC1C (configuration not stated),-5.11%
16,CCCCCn1c(=N)n(CC(O)COc2ccccc2OC)c2ccccc21 (configuration not stated),-4.93%
17,COc1ccc(N2C(=O)c3ccccc3NC23CCCCC3)cc1,-13.4%
18,Cc1cccc(N2CCN(C(=O)C3CCN(S(=O)(=O)c4cccc5cccnc45)CC3)CC2C)c1 (configuration not stated),-1.53%
19,CC(=O)Nn1cc2c(=O)n(C)c(=O)n(C)c2c1,-5.47%
20,CC1=C(C(=O)OCCOc2ccccc2)C(c2ccc(C)o2)C2=C(CC(C)(C)CC2=O)N1 (configuration not stated),-17.6%
21,N/C(CC(=O)Nc1cccc(C(F)(F)F)c1)=N/O,-0.19%
22,COc1ccccc1CNC(=O)CCn1c(=O)oc2ccccc21,5.65%
23,Cc1ccc(C(=O)N(Cc2nc(-c3ccc(C)cc3)no2)C(C)C)cc1,-14.3%

# Assay: Restrictive medium S. cerevisiae growth inhibition, OD615, pilot screen of yeast lifespan reduction project, restrictive growth control (AID 706);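 note: modified DeaD lifespan yeast strain shifted to restrictive glucose medium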
# Conditions: OD615, 48 h, at 10 µM, active compounds read high
# Method in brief: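 material = engineered S. cerevisiae DeaD strain | medium = glucose-based CSMM-D restrictive medium | times = 4 h pre-incubation, 48 h exposure at 30 °C | technique = OD615 absorbance reading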
row,Structure (SMILES),growth inhibition
1,Cc1ccc(C2/C(=C(/O)c3ccc(Br)cc3)C(=O)C(=O)N2Cc2ccco2)o1 (configuration not stated),7.88%
2,C=CCN(C(=O)CN1CCOCC1)c1nc(C)c(-c2ccccc2)s1,-12.9%
3,CCOc1cccc(=O)c2c(C)n(Cc3ccco3)c(C)c12,-8%
4,CCOc1ccc(N(CC(=O)Nc2ccc(C)cc2)S(=O)(=O)c2c(C)noc2C)cc1,-19.6%
5,CCCc1ccc(Oc2cn[nH]c2-c2ccc(O)cc2O)cc1,-10.3%
6,CCOC(=O)N1CCN(C(=O)C2CCN(Cc3nc(-c4ccccc4C)oc3C)CC2)CC1,-31.5%
7,Cc1cccc(NC(=O)CN2CCN(CC(=O)Nc3cccc(C)c3)CC2)c1,-10%
8,COc1ccc(-c2nc(CSCC(=O)N3CCC(C(N)=O)CC3)c(C)o2)cc1OC,9.12%
9,O=C1CC(c2ccco2)Sc2nc3ccccc3n21 (configuration not stated),13.4%
10,COc1cc(NC(=O)c2onc(C)c2Cl)c(OC)cc1Cl,-6.72%
11,C/C(=C1/SC(N2CCOCC2)=NC1=O)c1ccc(Br)cc1,3.21%
12,COc1ccc(OC)c(C2=Nn3c(nnc3-c3ccncc3)SC2)c1,11.2%
13,CCOc1ccc2nc(N3CCCC(C(=O)N4CCN(CC)CC4)C3)sc2c1 (configuration not stated),-8.34%
14,O=C(Nc1nccs1)C12CC3CC(C1)CC(C(=O)Nc1nccs1)(C3)C2,28.3%
15,O=C(NC1CCCCC1)N1CCCc2ccccc21,-1.39%
16,COc1ccc(C(=O)OCCN2C(=O)c3ccccc3C2=O)cc1,-5.23%
17,OC(COc1ccccc1Cl)CN1CCN(CC(O)COc2ccccc2Cl)CC1 (configuration not stated),-11.8%
18,COCCNC(=O)CN1C(=O)CC(C)(C)S(=O)(=O)c2ccccc21,-10.2%
19,Cc1ccc(S(=O)(=O)NCC(=O)N2CCC(C)CC2)cc1,-28.3%
20,CCOc1ccc(C2CC(c3cccc(OC)c3)n3nc(N)nc3N2)cc1 (configuration not stated),5.62%

row,Structure (SMILES),growth inhibition
1,Cc1ccc(C2CC(c3cccc(Br)c3)n3nc(N)nc3N2)cc1 (configuration not stated),22.3%
2,Cc1cc(Nc2cccc(F)c2)n2nc(C)nc2n1,-7.6%
3,CCSc1nnc(NC(=O)CSc2nc3c(c(=O)n2-c2ccccc2)SCC3)s1,-2.77%
4,O=c1oc2ccccc2n1Cc1ccccc1Cl,8.91%
5,Cc1ccc(-c2nc(NC(=O)CSc3nnc(C)s3)ns2)cc1,2.65%
6,CC1(C)CC2CC(C)(CN2C(=O)c2cc(-c3ccccc3O)on2)C1 (configuration not stated),-4.57%
7,CC1CC(C)CN(S(=O)(=O)c2ccc(NC(=O)C3COc4ccccc4O3)cc2)C1 (configuration not stated),-24.7%
8,O=C(Nc1scc(-c2cccs2)c1C(=O)O)c1cccs1,-9.07%
9,Cc1nc2ccccn2c1C(=O)NC1CCCCC1,1.56%
10,O=c1[nH]c2ccc(Cl)cc2c(-c2ccccc2)c1N1CCOCC1,-0.51%
11,CCOC(=O)CN1c2ccccc2NC(=O)CC1C (configuration not stated),-4.52%
12,CCCCCn1c(=N)n(CC(O)COc2ccccc2OC)c2ccccc21 (configuration not stated),4.88%
13,COc1ccc(N2C(=O)c3ccccc3NC23CCCCC3)cc1,-9.03%
14,Cc1cccc(N2CCN(C(=O)C3CCN(S(=O)(=O)c4cccc5cccnc45)CC3)CC2C)c1 (configuration not stated),-4.12%
15,CC(=O)Nn1cc2c(=O)n(C)c(=O)n(C)c2c1,1.6%
16,CC1=C(C(=O)OCCOc2ccccc2)C(c2ccc(C)o2)C2=C(CC(C)(C)CC2=O)N1 (configuration not stated),-10.8%
17,N/C(CC(=O)Nc1cccc(C(F)(F)F)c1)=N/O,2.58%
18,COc1ccccc1CNC(=O)CCn1c(=O)oc2ccccc21,6.41%
19,Cc1ccc(C(=O)N(Cc2nc(-c3ccc(C)cc3)no2)C(C)C)cc1,-18.5%

# From PubChem BioAssay
